Hits are enriched below; roughly 3.5% of the tested compounds scored in any of these assays.
RGS4 block: human RGS4 inhibition; HEK293 M3R/RGS4 inducible, Fluo-4 calcium flux; active compounds read high; triggered by carbachol at its EC20; 0.45% of 310,000 active; AID 463165; B-score at 10 µM;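 active means B-score, a plate-corrected calcium signal, over three deviations above library mean, with baseline fluorescence within five deviations of library mean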;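 further: RGS4 expression induced by doxycycline in cells with stable M3 receptor; B-score is computed from the integrated fluorescence ratio over baseline after carbachol; higher B-score means a larger calcium signal and so more RGS4 inhibition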
Target sequence (P49798 whole entry, looked up): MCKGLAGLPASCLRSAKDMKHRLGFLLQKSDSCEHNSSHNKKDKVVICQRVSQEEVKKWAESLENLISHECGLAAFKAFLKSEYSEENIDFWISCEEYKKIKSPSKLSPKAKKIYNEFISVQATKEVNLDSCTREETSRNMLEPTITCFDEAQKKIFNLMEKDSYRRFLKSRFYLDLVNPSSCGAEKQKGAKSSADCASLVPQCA
MrgX1 antagonist: antagonists of human MrgX1 receptor. Q96LB2. B-score at 10 µM. MRGX1-HEK293 calcium flux, Fluo-4, BAM8-22 antagonism; active compounds read low. 1.3% of 310,000 active;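 active means calcium-response B-score plate-corrected more than 3 library SD below zero, starting fluorescence within 5 deviations, no agonist response on first addition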;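 further: peak minus trough fluorescence over baseline after final BAM8-22 challenge near maximal dose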
Target sequence (Q96LB2 whole entry, looked up): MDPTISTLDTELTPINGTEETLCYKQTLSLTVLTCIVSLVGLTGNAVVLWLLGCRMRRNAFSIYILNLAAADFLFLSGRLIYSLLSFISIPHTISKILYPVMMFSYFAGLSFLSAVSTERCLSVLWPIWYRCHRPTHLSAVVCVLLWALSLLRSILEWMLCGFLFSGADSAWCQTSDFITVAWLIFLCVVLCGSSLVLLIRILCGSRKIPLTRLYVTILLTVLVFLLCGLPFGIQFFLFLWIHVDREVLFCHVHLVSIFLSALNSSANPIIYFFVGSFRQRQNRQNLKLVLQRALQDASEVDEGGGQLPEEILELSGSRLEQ
RGS4 act: potentiators or activators of RGS4; B-score at 10 µM; HEK293 M3R/inducible RGS4, carbachol calcium flux Fluo4; active compounds read low; 0.92% of 310,000 active; AID 463111;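 active means B-score of the integrated calcium signal more than 4 SD below the library mean, with starting fluorescence not abnormally high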;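 further: negative B-score means reduced calcium response which marks RGS4 activation or potentiation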
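Material: M3R-expressing HEK293 line, RGS4 induced by doxycycline | Schedule: Overnight RGS4 induction, 30 min dye load 37 °C, 20 min compound RT | Measured by: Fluo4 fluorescence kinetic imaging of calcium | Read-out: Integrated calcium ratio converted to B score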
MrgX1 allo act: allosterically activates human MrgX1 receptor signaling; Q96LB2; MrgX1-HEK293, Fluo-4 calcium flux, FDSS; active compounds read high; 0.63% of 310,000 active; B-score at 10 µM;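 active means plate-corrected calcium response at least 3 library SD above typical, normal starting fluorescence, not activating the receptor alone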;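 further: compound read alongside a low EC10 to EC30 dose of BAM8-22 agonist; peak minus trough fluorescence over baseline measured at the second addition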
MrgX1 agonist: agonists of human MrgX1 receptor; Q96LB2; MrgX1-HEK293 cells, Fluo-4 calcium fluorescence, agonist mode; active compounds read high; B-score at 10 µM; 0.44% of 310,000 active; AID 588627;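 active means calcium response B-score plate-corrected fluorescence ratio at least 3 library SD, with starting fluorescence B-score inside 5 SD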
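Material – MrgX1-expressing HEK293 cells · Input – 15,000 cells seeded per well · Dosing – compound as first of three additions · Times – overnight seeding, then 1 h dark dye loading · Measured by – kinetic Fluo-4 NW fluorescence of intracellular calcium · Read-out – B-scored fluorescence response ratio · Benchmarks – positive and negative control wells on each plate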
RGS4 block valid: validation of RGS4 inhibitors; shares compounds with RGS4 block; 65% of 1,700 active; AID 492999; calcium response, % at 10 µM; HEK293 M3R/RGS4, carbachol calcium Fluo-4 fluorescence; carbachol added at its EC20; 0 = buffer wells, 100 = carbachol control;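 active means duplicate-averaged calcium response above the buffer-only control mean plus 5 SD of those controls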;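 further: integrated fluorescence ratio F max minus min over baseline F0; higher response in RGS4-induced cells means RGS4 inhibition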
RGS4 uninduced: checks RGS4 inhibitor effects in non-induced HEK293 M3R cells; shares compounds with RGS4 block; carbachol calcium Fluo-4; submaximal (EC20) carbachol stimulus; buffer wells 0%, carbachol control wells 100%; activity (percent), % at 10 µM; 20% of 1,900 active; call rule not given here;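 further: RGS4 induction absent so cells express M3R without RGS4; higher means more calcium signal and flags a non-specific hit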
RGS4 inh ctr2: second counter-screen for RGS4 inhibitors: non-induced cells without carbachol | 22% of 1,900 active | shares compounds with RGS4 block | calcium response (agonist-mode artifact), % at 10 µM | HEK293 M3R/RGS4 non-induced, Fluo-4 calcium, no carbachol; normalised: buffer wells 0%, carbachol wells 100% | AID 493001;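 active means duplicate-averaged calcium rise in uninduced cells above buffer wells' mean plus 5 SD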
Active calls of the source: *; i = inactive; . = no result shown.

SMILES	RGS4 block	MrgX1 antagonist	RGS4 act	MrgX1 allo act	MrgX1 agonist	RGS4 block valid	RGS4 uninduced	RGS4 inh ctr2
CN(C)C(CNC(=O)CSc1nc2ccccc2c(=O)n1Cc1ccco1)c1ccccc1 (stereo not drawn)	i	i	i	i	i	.	.	.
CN1C(=O)/C(=C/c2cccc([N+](=O)[O-])c2)C(=O)N1c1ccccc1	35.8*	i	i	i	i	43.5%*	37.0%*	i
O=C(/C=C/c1cccnc1)c1ccccc1O	8.84*	i	i	i	i	37.0%*	63.0%*	8.5%*
O=C(CC1C(=O)NCCN1C(=O)Nc1ccccc1)Nc1cccc(Cl)c1 (stereo not drawn)	i	i	i	i	i	i	i	i
CCn1c2ccccc2c2cc(/C=N/NC(=O)c3ccc(O)cc3)ccc21	i	-6.27*	i	i	i	.	i	i
COCc1nnc(NC(=O)CCc2ccc(OC)cc2)s1	5.04*	i	i	i	i	30.5%*	i	i
COc1cc(C2C3=C(CCCC3=O)Nc3[nH]n(-c4ccccc4)c(=O)c32)ccc1OC(C)=O (stereo not drawn)	i	i	i	i	i	.	.	.
CCCCNc1c(-c2ccc(-c3cccc(Cl)c3)cc2)nc2ccccn12	i	i	i	i	i	.	.	.
COc1ccc(C(=O)NNC(=O)C(=O)NC2CCCCC2)cc1	i	i	i	i	i	.	.	.
N/C(=N\N=C\c1cccs1)SC1CC(=O)N(c2ccc(Br)cc2)C1=O (stereo not drawn)	i	i	i	i	i	.	.	.
CC(=O)Oc1ccc(/C(C)=N\N2CCN(Cc3ccc(Cl)cc3)CC2)cc1	i	i	i	i	i	.	.	.
O=C(COC(=O)C1CCC1)Nc1ncc(Cl)cc1Cl	i	i	i	i	i	.	.	.
CC(C)Cc1ccccc1O	i	i	i	i	i	.	.	.
Cc1csc(NC(=O)CSc2nc(C(C)C)nc3ccccc23)n1	i	i	i	i	i	.	.	.
CCOCc1nnc(NC(=O)CCc2ccccc2)s1	i	i	i	i	i	.	.	.
CC(CCN1CCN(c2ccccc2)CC1)c1ccccc1 (stereo not drawn)	i	i	i	i	i	.	.	.
CCOC(=O)C1=C(C)N=c2s/c(=C\c3ccncc3)c(=O)n2C1c1ccc2c(c1)OCO2 (stereo not drawn)	4.7*	i	i	i	i	16.0%*	43.5%*	16.0%*
O=C(O)C(NS(=O)(=O)c1ccc(F)cc1)c1ccccc1 (stereo not drawn)	i	i	i	i	i	.	.	.
O=C(CNc1ccc(Br)cc1)c1ccc(O)cc1	9.59*	i	i	i	i	22.5%*	i	i
O=C1N[C@@H](Cc2cn(S(=O)(=O)c3ccc([N+](=O)[O-])cc3)c3ccccc23)C(=O)N[C@H]1Cc1ccccc1	i	i	i	i	i	.	.	.
C/C(=N\NC(=O)c1nnn(-c2nonc2N)c1CSc1ccc(Cl)cc1)c1ccco1	i	i	i	i	i	.	.	.
O=[N+]([O-])c1ccc2nc(Cl)nc(-c3ccccc3)c2c1	i	i	i	i	i	.	.	.
COc1ccc2c(c1)-c1nc(NC(=O)c3ccco3)sc1CC2	17.3*	i	i	i	i	48.0%*	59.0%*	i
CC(C)(C)c1cc(NCCCn2ccnc2)n2ncc(-c3ccccc3)c2n1	9.04*	i	i	i	i	10.5%*	i	i
CCC(=O)N1CCN(c2ccnc3cc(Cl)ccc23)CC1	i	i	i	i	i	.	.	.
SMILES	RGS4 block	MrgX1 antagonist	RGS4 act	MrgX1 allo act	MrgX1 agonist	RGS4 block valid	RGS4 uninduced	RGS4 inh ctr2
COc1ccc(N2CCN(CCCNC(=O)Cn3c(=O)c4cccn4c4ccccc43)CC2)cc1	i	i	i	i	i	.	.	.
CCOC(=O)C1CCN(C(=O)c2ccc3c(Cl)c4c(nc3c2)CCCC4)CC1	i	i	i	i	i	.	.	.
COc1cc(C2C(C#N)=C(N)OC3=C2C(=O)CC(C)(C)C3)cc2c1OCO2 (stereo not drawn)	i	i	i	i	i	.	.	.
COc1ccc(CCNC(=O)Nc2ccc(F)cc2F)cc1OC	i	i	i	i	i	.	.	.
O=C(Nc1ccc2c(c1)OCO2)c1cnn2c(C(F)(F)F)cc(-c3ccco3)nc12	.	i	.	i	i	.	.	.
O=C(/C=C/c1ccco1)Nc1nc(-c2ccccn2)cs1	11.7*	i	i	i	i	22.0%*	i	i
Cc1ccc(NC(=O)CNC(=O)C2CCCCC2)nc1	i	i	i	i	i	.	.	.
O=c1[nH]c(-c2ccccc2Cl)nc2c1sc(=S)n2-c1ccccc1	5.12*	.	i	.	.	12.0%*	i	i
CN(C)C(=O)COc1ccc(C(=O)/C=C/c2cccnc2)cc1	5.59*	i	i	6.85*	i	17.0%*	i	i
Cc1cccc(-n2ncc3c2CCCC3NC(=O)CCCN2CCCCC2=O)c1C (stereo not drawn)	i	i	i	i	i	.	.	.
CC(C)CCNC(=O)c1c(CSc2ccc(Cl)cc2)noc1C(=O)NCc1ccccc1	i	i	i	i	i	.	.	.
COc1ccc(CCC(=O)Nc2nnc(C(F)(F)F)s2)cc1	i	i	i	i	i	.	.	.
Nc1nc(Nc2ccccc2)sc1C(=O)c1ccccc1	12.6*	i	i	i	i	23.0%*	37.5%*	i
CC(C)(C)c1cc(NCc2ccccn2)n2ncc(-c3ccccc3)c2n1	i	i	i	i	i	.	.	.
CC(=O)/C=C/c1ccc2ccccc2n1	24.7*	i	i	i	i	49.5%*	i	i

Bioassay records deposited in PubChem by Johns Hopkins Ion Channel Center.
